# Measurements pooled from the literature.
# Protocols differ between the studies behind these lines.
# MET: Hepatocyte growth factor receptor (MET, Homo sapiens, UniProt P08581)
# MET M1250T: Hepatocyte growth factor receptor (MET, Homo sapiens, UniProt P08581, M1250T)
# MET Y1235D: Hepatocyte growth factor receptor (MET, Homo sapiens, UniProt P08581, Y1235D)
Compound,target,read-out,technique,concentration,remaining binding
CC1=C(C#N)C(c2ccc3c(c2)c(NC(=O)c2ccccc2C)nn3C)C(C#N)=C(C)N1,MET,cell-free assay,competition with immobilised ligand,1 µM,24%
Cc1cnc(Nc2ccc(C(=O)N3CCC(N4CCCC4)CC3)cc2)nc1-c1cc2ccccc2s1,MET,binding,competition with immobilised ligand,1 µM,100%
CC(=O)N1CCC(c2ccc(C(=O)NC3=NCCN3)cc2C(F)(F)F)CC1,MET M1250T,cell-free assay,competition with immobilised ligand,1 µM,84%
c1cncc(-c2cccc(Nc3nccc(NC4CCCCC4)n3)c2)c1,MET M1250T,binding,competition with immobilised ligand,10 µM,29%
O=C(NCCCN1CCOCC1)c1ccc(Nc2ncc(Cl)c(-c3ccc(Cl)s3)n2)cc1,MET M1250T,binding,competition with immobilised ligand,1 µM,13%
O=C(Nc1c[nH]nc1C(=O)NC1CCNCC1)c1cc(F)cc(F)c1,MET M1250T,binding,competition with immobilised ligand,1 µM,100%
F[C@@H]1CCN(c2nccc(-c3cnn4ncccc34)n2)C1,MET,binding,,1 µM,90%
Nc1ncc2c(n1)-c1c([nH]c3ccc(C#CC4CC4)cc13)CCCC2,MET M1250T,binding,competition with immobilised ligand,1 µM,95%
COc1cc(-c2cn(C3CCc4c(F)cccc4N(CC(F)(F)F)C3=O)nn2)ccc1-n1cnc(C)c1 (stereo not drawn),MET M1250T,cell-free assay,competition with immobilised ligand,1 µM,100%
CC1CCCN1c1nccc(-c2cnn3ncccc23)n1 (stereo not drawn),MET,binding,,1 µM,96%
O=C(NC[C@@H]1[C@H]2CN(C(=O)OCc3cc(C(F)(F)F)cc(C(F)(F)F)c3)C[C@@H]12)c1ccc2[nH]nnc2c1,MET M1250T,cell-free assay,competition with immobilised ligand,1 µM,100%
N[C@@H]1CCN(c2nccc(-c3cnn4ncccc34)n2)C1,MET M1250T,binding,,1 µM,100%
COc1cnc(Nc2cccc(S(N)(=O)=O)c2)nc1N1CCN(c2ccccc2)CC1,MET Y1235D,binding,competition with immobilised ligand,1 µM,100%
C[C@@H]1CCN(c2nccc(-c3cnn4ncccc34)n2)C1,MET Y1235D,binding,,1 µM,79%
CC(=O)Nc1c(C(C)=O)c(=O)n(C)c2nc(-c3ccc(Cl)cc3Cl)c(-c3ccc(Cl)cc3)cc12,MET,cell-free assay,competition with immobilised ligand,1 µM,100%
COc1ccnn2ncc(-c3ccnc(N(C)C)n3)c12,MET,binding,,1 µM,92%
O=C(NCCCN1CCOCC1)c1ccc(Nc2nccc(-c3cc4ccccc4s3)n2)cc1,MET,binding,competition with immobilised ligand,1 µM,100%
CN(C)C(=O)Cn1cc(-c2nc(C3(c4ccc(-c5cnc(N)nc5)cc4)CC3)no2)cn1,MET,cell-free assay,competition with immobilised ligand,1 µM,73%
